Among all 220,000 compounds or so, about 1,000 (0.45%) were called active.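 How the source made its calls: active means plate z-score of nuclear minus cytoplasmic receptor signal below a set negative limit, without overly bright fluorescence or cell loss (cut at about -3.5 in these data, passing the limit was not always enough); inactive means the rest, inconclusive results apart.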 Only a selection was taken, and actives are over-represented in it overall.
Experiment: inhibitors of GR-EGFP nuclear translocation, primary screen, dynein cargo transport inhibitor project, imaging, high-content, 3617.4 mouse cells (AID 1381)
Settings: stimulated with dexamethasone, 1 µM
Method in brief: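 Buffer or medium: Induction medium lacking tetracycline, stripped serum | Also added: Dexamethasone agonist, 1.0 µM final, for 30 min | Timing: 48 h induction, 1 h compound, 30 min dex at 37 °C | Detection: Formaldehyde fixation, Hoechst nuclear stain, 10x automated fluorescence imaging | Measure: Nuclear versus cytoplasmic GR-EGFP signal, averaged per well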

[1] = measured here: cell count per field, at 20 µM
[2] = measured here: cytoplasmic GR-EGFP intensity, at 20 µM, stronger effect = higher value
[3] = measured here: nuclear GR-EGFP intensity, at 20 µM, stronger effect = lower value
[4] = measured here: cell count per field, at 50 µM
[5] = measured here: cytoplasmic GR-EGFP intensity, at 50 µM, stronger effect = higher value
[6] = measured here: nuclear GR-EGFP intensity, at 50 µM, stronger effect = lower value

In the case of `Cc1cc(C=C2C(=O)NC(=O)NC2=O)c(C)n1-c1ccncc1`, the z-score (at 20 µM, stronger effect = lower value) is reported as 1.16 (inactive), the z-score [1] is reported as -1.04 and the z-score [2] is reported as -0.229. It also gave a z-score [3] of 0.621.
With `Cc1cccc(N2C(=O)NC(=O)/C(=C\c3cnn(-c4ccccc4)c3)C2=O)c1` the z-score (at 20 µM, stronger effect = lower value) was 0.124 (inactive), the z-score [1] was -0.649 and the z-score [2] was -0.166. For the same molecule, the z-score [3] was 0.444.
In the case of `COc1ccc(NC(=O)c2cn(CCC#N)nc2-c2ccc([N+](=O)[O-])cc2)cc1`, the z-score (at 20 µM, stronger effect = lower value) is reported as -0.74 (inactive), the z-score [1] is reported as 0.149 and the z-score [2] is reported as -0.33. The z-score [3] was -0.871.
In the case of `CCC(C)n1c(O)c(/C=N/Nc2nc3c(c(=O)n(C)c(=O)n3C)n2C)c(=O)[nH]c1=S` (stereo not given), the z-score (at 20 µM, stronger effect = lower value) is reported as -0.95 (inactive), the z-score [1] is reported as 0.937 and the z-score [2] is reported as -0.21. For the same molecule, the z-score [3] was -0.129.
In the case of `CC(c1ccccc1)(c1ccccc1)c1ccncc1`, the z-score (at 20 µM, stronger effect = lower value) is reported as -0.152 (inactive), the z-score [1] is reported as -0.267 and the z-score [2] is reported as -0.379. The z-score [3] was -0.628.
With `CN(C)CC1Oc2ccccc2OC1(O)c1ccccc1` (stereo not given) the z-score (at 20 µM, stronger effect = lower value) was -6.23 (active), the z-score [1] was 1.09 and the z-score [2] was 1.79. The z-score [3] was -2.55.
With `Cc1c(C(=O)O)cccc1-n1c(C)cc(/C=C2\C(=O)NC(=O)N(c3ccc4c(c3)OCO4)C2=O)c1C` the z-score (at 20 µM, stronger effect = lower value) was -0.66 (inactive), the z-score [1] was 0.519 and the z-score [2] was -0.101. The z-score [3] was -0.113.
In the case of `CCN(CC)C(=O)c1ccc(NC(=O)c2cc(-n3cnnc3)ccc2Cl)cc1`, the z-score (at 50 µM, stronger effect = lower value) is reported as 1.07 (inactive), the z-score [4] is reported as -0.204 and the z-score [5] is reported as -0.239. It also gave a z-score [6] of 0.487.
For `Cc1ccccc1N1C(=O)NC(=O)/C(=C\c2cc(C)n(C)c2C)C1=O`, the z-score (at 20 µM, stronger effect = lower value) was -0.127 (inactive), the z-score [1] was 0.901 and the z-score [2] was -0.306. For the same molecule, the z-score [3] was -0.135.
In the case of `O=C1NC(=O)N(c2ccccc2)C(=O)/C1=C/c1ccc([N+](=O)[O-])s1`, the z-score (at 20 µM, stronger effect = lower value) is reported as -5.82 (active), the z-score [1] is reported as 0.268 and the z-score [2] is reported as 2.42. The z-score [3] was -2.58.
With `CCCC[N+]1(C)C2CC(OC(=O)C(CO)c3ccccc3)CC1C1OC12` (stereo not given) the z-score (at 20 µM, stronger effect = lower value) was -0.526 (inactive), the z-score [1] was 0.258 and the z-score [2] was -0.759. It also gave a z-score [3] of 0.0484.
In the case of `c1cc2c(cc1CCNC1CCCCCC1)OCO2`, the z-score (at 50 µM, stronger effect = lower value) is reported as 1.01 (inactive), the z-score [4] is reported as 0.684 and the z-score [5] is reported as -0.246. The z-score [6] was 0.379.
In the case of `O=C1NC(=O)N(c2ccc(F)cc2)C(=O)/C1=C/c1ccc2c(c1)CCCN2Cc1ccccc1`, the z-score (at 20 µM, stronger effect = lower value) is reported as -0.735 (inactive), the z-score [1] is reported as -0.42 and the z-score [2] is reported as 4.11. The z-score [3] was 0.344.
For `COc1cccc(N2C(=O)NC(=O)/C(=C\c3ccc([N+](=O)[O-])s3)C2=O)c1`, the z-score (at 20 µM, stronger effect = lower value) was -6.53 (active), the z-score [1] was -0.425 and the z-score [2] was 2.64. The z-score [3] was -2.61.
For `OC1/C(=C/c2ccc(C(F)(F)F)cc2)N2CCC1CC2` (stereo not given), the z-score (at 20 µM, stronger effect = lower value) was -1.47 (inactive), the z-score [1] was 0.879 and the z-score [2] was -0.265. For the same molecule, the z-score [3] was -0.69.
